The values below come from ChEMBL document CHEMBL3271958, “Azaparacyclophanes. A novel class of conformationally rigid analogs of phenylethylamine and phenylpropylamine” (J Med Chem, 1976).

Calls of active or inactive are those of the source. No cut-off for these calls is given here.

The subject of data set [1] is Felis catus. As to the kind of experiment: Anticholinergic activity in cat assessed as effect on acetylcholine-induced normal heart rate and blood pressure changes at 1 to 10 mg/kg, iv. It is filed as ADME, organism-based. Set-up: dose 1-10 mg/kg, route intravenous. The conditions noted are these: in vivo. The procedure, abridged: (§1)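 Pentobarbital-anaesthetised cat monitored for blood pressure and heart rate. Hydrochloride salt given as cumulative iv doses of 1, 3 and 10 mg/kg, each tested against a standard acetylcholine challenge of 1 μg/kg, noting any change in the normal heart-rate and pressure responses.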

In data set [2] the test system is Mus musculus. As to the kind of experiment: Induction of mydriasis in mouse assessed as papillary diameter at 25 mg/kg, sc by binocular microscopic analysis. It is filed as functional, organism-based. Set-up: dose 25 mg/kg. The procedure, abridged: (§2)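 Mouse pupil diameter was read through a binocular microscope fitted with an ocular micrometer (Pulewka method), after dosing within the mouse behaviour screen.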

The subject of data set [3] is Mus musculus. Description: Sympathomimetic activity in mouse assessed as signs of exophthalmia and piloerection at 10 to 300 mg/kg, ip. It is filed as ADME, organism-based. Set-up: dose 10-300 mg/kg, route intraperitoneal. The conditions noted are these: in vivo.
Data set [4] deals with Mus musculus. Description: Induction of mydriasis in mouse assessed as papillary diameter at 30 mg/kg, ip by binocular microscopic analysis. Set-up: dose 30 mg/kg. The class given is functional, organism-based. The procedure, abridged: as §2
Another data set relates to Rattus norvegicus. As to the kind of experiment: Central dopaminergic activity in rat assessed as dopaminergic stimulant activity at 30 mg/kg, ip. It is filed as ADME, organism-based. Set-up: dose 30 mg/kg, route intraperitoneal. The conditions noted are these: in vivo. In short, it runs like this:
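Rats carrying 6-hydroxydopamine lesions of the nigrostriatal pathway (Ungerstedt), dosed 30 mg/kg ip. Rotation was scored: ipsilateral turning indicates release of endogenous dopamine, contralateral turning indicates direct dopamine-receptor stimulation.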

The test system of data set [5] is Felis catus. Description: Sympathomimetic activity in iv dosed cat assessed as increase of heart rate and blood pressure. To be noted: in vivo. It is filed as ADME, organism-based. In short, it runs like this: as §1
Data set [6] relates to Mus musculus. As to the kind of experiment: Toxicity in mouse at 100 mg/kg, ip. It is filed as organism-based. Set-up: dose 100 mg/kg, route intraperitoneal. To be noted: in vivo.
Data set [7] deals with Mus musculus. Description: Induction of mydriasis in mouse assessed as […] at 100 mg/kg, ip by binocular microscopic analysis. It is filed as functional, organism-based. Set-up: dose 100 mg/kg. The procedure, abridged:
as §2

Data set [8] deals with Mus musculus. Description: Sympathomimetic activity in mouse assessed as signs of exophthalmia at 100 mg/kg, ip. It is filed as ADME, organism-based. Set-up: dose 100 mg/kg, route intraperitoneal. To be noted: in vivo. The procedure, abridged: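 Irwin-type mouse behavioural screen with intraperitoneal doses of 10, 30, 100 and 300 mg/kg, compound given as the hydrochloride salt. Animals were scored by observation for overt signs, including exophthalmia as an indicator of sympathomimetic activity and mydriasis. Pupil diameter was measured under a binocular microscope with an ocular micrometer.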

In data set [9] the test system is Mus musculus. Description: Toxicity in mouse at 30 mg/kg, ip. It is filed as organism-based. Set-up: dose 30 mg/kg, route intraperitoneal. The conditions noted are these: in vivo.

For `Cl.c1cc2ccc1CCCCCNCCC2`, the Activity entry with Felis catus [1], in the data set with Mus musculus [3], with Rattus norvegicus and with Felis catus [5] was “Non-toxic” throughout. Also, the result in the data set with Mus musculus [2] and in the data set on Mus musculus [4] was Active.
As to `CCCCCc1ccc(CCNC)cc1.O=C(O)/C=C\C(=O)O`, the Activity result with Mus musculus [6] is “Toxic”; in the data set with Rattus norvegicus it was “Non-toxic”. Also, the outcome in the data set on Mus musculus [7] was inactive.
For `CCCCc1ccc(CCCNC)cc1.Cl`, the outcome in the data set with Mus musculus [7] was Active. Also, the figures for the Activity entry in the data set with Mus musculus [8] and in the data set on Rattus norvegicus were “Toxic” and “Non-toxic”, respectively.
`O=C(O)/C=C\C(=O)O.c1cc2ccc1CCCCCCNCC2`: the Activity result with Mus musculus [9] is on record as “Toxic”; in the data set on Rattus norvegicus it was “Non-toxic”. Moreover, the outcome in the data set on Mus musculus [4] was inactive.
